Source: ChEMBL document CHEMBL1146533, “Antimicrobial and antiparasitic (+)-trans-hexahydrodibenzopyrans and analogues from Machaerium multiflorum” (J Nat Prod, 2003)
In brackets after ≈: the same amount, converted by molar mass. Activity calls are given as the source filed them. The calls are words filed in the database; no cut-off is given here.

What was measured:
Aspergillus fumigatus [1] = test: Antimicrobial activity against Aspergillus fumigatus ATCC 90906 by modified NCCLS method; type: functional, organism-based
Cryptococcus neoformans = test: Antimicrobial activity against Cryptococcus neoformans ATCC 90113 by modified NCCLS method; type: functional, organism-based
Candida albicans [2] = test: Antimicrobial activity against Candida albicans ATCC 90028 by modified NCCLS method; type: functional, organism-based
[3] = test system: Mycobacterium intracellulare; test: Antimicrobial activity against Mycobacterium intracellular by Alamar blue assay; type: functional, organism-based
Staphylococcus aureus [4] = test: Antimicrobial activity against Staphylococcus aureus ATCC 29213 by modified NCCLS method; type: functional, organism-based
Staphylococcus aureus [5] = test: Antimicrobial activity against methicillin-resistant Staphylococcus aureus ATCC 43300 by modified NCCLS method; type: functional, organism-based
[6] = test system: Mycobacterium intracellulare; test: Antimicrobial activity against Mycobacterium intracellular at 50 ug/mL by Alamar blue assay; type: functional
Aspergillus fumigatus [7] = test: Antimicrobial activity against Aspergillus fumigatus ATCC 90906 at 50 ug/mL by modified NCCLS method; type: functional, organism-based
Candida albicans [8] = test: Antifungal activity against Candida albicans ATCC 90028 at 50 ug/mL by modified NCCLS method; type: functional, organism-based
Vero = test: Cytotoxicity against african green monkey Vero cells at 4.7 ug/mL; type: cell-based; details: chlorocebus sabaeus
Plasmodium falciparum [9] = test: Antimalarial activity against chloroquine-sensitive Plasmodium falciparum D6; type: functional, organism-based
[10] = Selectivity index, ratio of IC50 for african green monkey (Cercopithecus aethiops) Vero cells to IC50 for chloroquine-sensitive Plasmodium falciparum D6; type: toxicity, cell-based; details: read-out: Ratio IC50
Summary of the method: (§1)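 Selectivity index calculated as IC50 in Vero cells divided by IC50 against P. falciparum.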

[11] = Selectivity index, ratio of IC50 for african green monkey (Cercopithecus aethiops) Vero cells to IC50 for chloroquine-sensitive Plasmodium falciparum W2; type: toxicity, cell-based; details: read-out: Ratio IC50; summary of the method: as §1
Leishmania donovani = test: Antileishmanial activity against Leishmania donovani promastigotes after 72 hrs; type: functional, organism-based
Plasmodium falciparum [12] = test: Antimalarial activity against chloroquine-resistant Plasmodium falciparum W2; type: functional, organism-based

Row | SMILES | MIC (Aspergillus fumigatus [1]) [µg/mL] | MIC (Candida albicans [2]) [µg/mL] | IC50 [3] [µg/mL] | MIC [3] [µg/mL] | IC50 (Staphylococcus aureus [4]) [µg/mL] | MBC (Staphylococcus aureus [5]) [µg/mL] | MIC (Staphylococcus aureus [5]) [µg/mL] | Activity (Aspergillus fumigatus [7]) | IC50 (Cryptococcus neoformans) [µg/mL] | IC50 (Candida albicans [2]) [µg/mL] | MBC (Staphylococcus aureus [4]) [µg/mL] | MIC (Staphylococcus aureus [4]) [µg/mL] | IC50 (Staphylococcus aureus [5]) [µg/mL] | Activity (Vero) | IC50 (Plasmodium falciparum [9]) [µg/mL] | selectivity ratio [10] | selectivity ratio [11] | IC50 (Leishmania donovani) [µg/mL] | IC90 (Leishmania donovani) [µg/mL] | IC50 (Plasmodium falciparum [12]) [µg/mL] | also measured
1 | C[C@@H]1[C@H](O)[C@@H](C)/C=C/C=C/C=C/C=C/C=C/C=C/C=C/[C@H](O[C@@H]2O[C@H](C)[C@@H](O)[C@H](N)[C@@H]2O)C[C@@H]2O[C@](O)(C[C@@H](O)C[C@@H](O)[C@H](O)CC[C@@H](O)C[C@@H](O)CC(=O)O[C@H]1C)C[C@H](O)[C@H]2C(=O)O [AMPHOTERICIN B] | 1.25 (≈ 1.35 µM) | 0.31 (≈ 0.335 µM) |  |  |  |  |  |  |  |  |  |  |  |  |  |  |  |  |  |  | MIC (Cryptococcus neoformans): 0.63 µg/mL (≈ 0.682 µM)
2 | O=C(O)c1cn(C2CC2)c2cc(N3CCNCC3)c(F)cc2c1=O [CIPROFLOXACIN] |  |  | 0.45 (≈ 1.36 µM) | 0.63 (≈ 1.9 µM) | 0.15 (≈ 0.453 µM) | 0.31 (≈ 0.936 µM) | 0.31 (≈ 0.936 µM) |  |  |  |  |  |  |  |  |  |  |  |  |  | 
3 | C=C(C)[C@H]1CC[C@H](C)C[C@@H]1c1c(O)cc(/C=C/c2ccccc2)cc1O [MACHAERIDIOL A] | 12.5 (≈ 35.9 µM) | 50 (≈ 143 µM) | 7 (≈ 20.1 µM) | 12.5 (≈ 35.9 µM) | 1 (≈ 2.87 µM) | 3.13 (≈ 8.98 µM) | 1.56 (≈ 4.48 µM) | inactive | 15 (≈ 43 µM) | 3.5 (≈ 10 µM) | 3.13 (≈ 8.98 µM) | 1.56 (≈ 4.48 µM) | 1 (≈ 2.87 µM) |  |  |  |  |  |  |  | MBC [6]: 50 µg/mL (≈ 143 µM); Activity (Cryptococcus neoformans): inactive; Activity (Candida albicans [8]): inactive
4 | C=C(C)[C@H]1CC[C@H](C)C[C@@H]1c1c(O)cc(/C=C/c2ccccc2O)cc1O [MACHAERIDIOL B] | 10 (≈ 27.4 µM) | 6.25 (≈ 17.1 µM) |  |  | 2.6 (≈ 7.13 µM) | 6.25 (≈ 17.1 µM) | 6.25 (≈ 17.1 µM) | inactive | 3.5 (≈ 9.6 µM) | 2 (≈ 5.49 µM) | 6.25 (≈ 17.1 µM) | 6.25 (≈ 17.1 µM) | 2 (≈ 5.49 µM) | Non-toxic | 0.64 (≈ 1.76 µM) | > 7.4 | > 22 | 0.9 (≈ 2.47 µM) | 8 (≈ 21.9 µM) | 0.22 (≈ 0.604 µM) | Activity (Candida albicans [8]): inactive; Activity [3]: inactive
5 | C=C(C)[C@H]1CC[C@H](C)C[C@@H]1c1c(O)cc(-c2cc3ccccc3o2)cc1O [MACHAERIDIOL C] |  |  | 10 (≈ 27.6 µM) | 25 (≈ 69 µM) | 3 (≈ 8.28 µM) | 12.5 (≈ 34.5 µM) | 6.25 (≈ 17.2 µM) |  | 25 (≈ 69 µM) | 45 (≈ 124 µM) | 12.5 (≈ 34.5 µM) | 6.25 (≈ 17.2 µM) | 3.5 (≈ 9.66 µM) | Non-toxic | 3.3 (≈ 9.1 µM) | > 1.4 | > 1.9 | 3 (≈ 8.28 µM) | 10 (≈ 27.6 µM) | 2.5 (≈ 6.9 µM) | Activity (Aspergillus fumigatus [1]): inactive; Activity [6]: inactive
6 | C[C@H]1CC[C@H]2[C@H](C1)c1c(O)cc(/C=C/c3ccccc3O)cc1OC2(C)C [MACHAERIOL C] | 100 (≈ 274 µM) |  | 20 (≈ 54.9 µM) |  | 0.65 (≈ 1.78 µM) | 12.5 (≈ 34.3 µM) | 1.56 (≈ 4.28 µM) | inactive | 40 (≈ 110 µM) | 20 (≈ 54.9 µM) | 6.25 (≈ 17.1 µM) | 1.56 (≈ 4.28 µM) | 0.7 (≈ 1.92 µM) | Non-toxic | 3 (≈ 8.23 µM) | 1.6 | 1.3 | 6 (≈ 16.5 µM) | 12 (≈ 32.9 µM) | 3.7 (≈ 10.2 µM) | 
7 | C[C@@H]1C[C@@H]2c3c(O)cc(-c4cc5ccccc5o4)cc3OC(C)(C)[C@H]2C[C@H]1O [MACHAERIOL D] |  |  |  |  | 25 (≈ 66.1 µM) |  |  |  |  |  |  | 50 (≈ 132 µM) | 30 (≈ 79.3 µM) |  |  |  |  |  |  |  | Activity (Aspergillus fumigatus [1]): inactive; Activity (Cryptococcus neoformans): inactive; Activity [3]: inactive; Activity (Candida albicans [2]): inactive; Activity (Staphylococcus aureus [5]): inactive
8 | N=C(N)c1ccc(OCCCCCOc2ccc(C(=N)N)cc2)cc1 [PENTAMIDINE] |  |  |  |  |  |  |  |  |  |  |  |  |  |  |  |  |  | 0.42 (≈ 1.23 µM) | 1.5 (≈ 4.41 µM) |  | 
